Reference: ChEMBL document CHEMBL2417552, “Screen of pseudopeptidic inhibitors of human sirtuins 1-3: two lead compounds with antiproliferative effects in cancer cells” (J Med Chem, 2013)

Columns and labels:
[1] = target: T1, NAD-dependent protein deacetylase sirtuin-3, mitochondrial (Homo sapiens) (UniProt Q9NTG7); details: at 50 µM;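 note: recombinant His-tagged human SIRT3 with KI179 substrate, fluorescence read after 1 h, inhibition expressed relative to control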
T1 sequence (whole entry): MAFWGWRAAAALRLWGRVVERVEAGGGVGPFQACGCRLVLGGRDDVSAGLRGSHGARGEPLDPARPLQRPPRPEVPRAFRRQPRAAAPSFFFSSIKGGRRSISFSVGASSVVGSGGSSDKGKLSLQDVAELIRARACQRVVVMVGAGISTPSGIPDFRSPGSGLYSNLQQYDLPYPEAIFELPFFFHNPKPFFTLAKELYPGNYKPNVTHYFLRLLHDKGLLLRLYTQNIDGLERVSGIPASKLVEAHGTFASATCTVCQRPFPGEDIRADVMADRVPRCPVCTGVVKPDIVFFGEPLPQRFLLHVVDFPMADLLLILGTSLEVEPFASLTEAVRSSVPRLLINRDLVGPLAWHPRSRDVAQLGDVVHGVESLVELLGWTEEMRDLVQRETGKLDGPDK

[2] = target: T2, NAD-dependent protein deacetylase sirtuin-2 (Homo sapiens) (UniProt Q8IXJ6); experiment: Inhibition of human recombinant GST-tagged SIRT2 using KI179 as substrate at 50 uM preincubated for 5 mins followed by enzyme addition measured after 1 hr by fluorescence assay relative to control
T2 sequence (whole entry): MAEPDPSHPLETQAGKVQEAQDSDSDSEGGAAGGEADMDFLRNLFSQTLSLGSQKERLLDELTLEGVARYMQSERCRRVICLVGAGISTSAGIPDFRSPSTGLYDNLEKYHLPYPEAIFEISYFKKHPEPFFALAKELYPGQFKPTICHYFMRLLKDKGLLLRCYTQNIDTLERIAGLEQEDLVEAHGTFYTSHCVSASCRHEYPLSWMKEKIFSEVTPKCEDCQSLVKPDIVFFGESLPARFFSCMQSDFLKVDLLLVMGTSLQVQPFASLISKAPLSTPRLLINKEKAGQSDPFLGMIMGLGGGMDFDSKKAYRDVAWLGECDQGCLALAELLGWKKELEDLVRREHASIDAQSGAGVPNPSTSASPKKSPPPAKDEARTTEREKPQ
How it was run: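 Recombinant GST-SIRT2, Fluor de Lys assay in SIRT assay buffer. Acetylated peptide KI179 at 0.7 Km (Km 198 µM) and NAD+ at 0.9 Km (reported Km 547 µM). Buffer, substrate, NAD+ and compound in DMSO preincubated 5 min at room temperature. Enzyme added to start; 1 h at 37 °C. Developer with 2 mM nicotinamide added; 45 min at 37 °C; fluorescence read. Mean ± SD, ≥3 experiments.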

[3] = target: T3, NAD-dependent protein deacetylase sirtuin-1 (Homo sapiens) (UniProt Q96EB6); details: at 50 µM;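 note: recombinant GST-tagged human SIRT1 enzyme assay with KI177 substrate, fluorescence read 1 h after enzyme addition, inhibition expressed relative to control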
T3 sequence (whole entry): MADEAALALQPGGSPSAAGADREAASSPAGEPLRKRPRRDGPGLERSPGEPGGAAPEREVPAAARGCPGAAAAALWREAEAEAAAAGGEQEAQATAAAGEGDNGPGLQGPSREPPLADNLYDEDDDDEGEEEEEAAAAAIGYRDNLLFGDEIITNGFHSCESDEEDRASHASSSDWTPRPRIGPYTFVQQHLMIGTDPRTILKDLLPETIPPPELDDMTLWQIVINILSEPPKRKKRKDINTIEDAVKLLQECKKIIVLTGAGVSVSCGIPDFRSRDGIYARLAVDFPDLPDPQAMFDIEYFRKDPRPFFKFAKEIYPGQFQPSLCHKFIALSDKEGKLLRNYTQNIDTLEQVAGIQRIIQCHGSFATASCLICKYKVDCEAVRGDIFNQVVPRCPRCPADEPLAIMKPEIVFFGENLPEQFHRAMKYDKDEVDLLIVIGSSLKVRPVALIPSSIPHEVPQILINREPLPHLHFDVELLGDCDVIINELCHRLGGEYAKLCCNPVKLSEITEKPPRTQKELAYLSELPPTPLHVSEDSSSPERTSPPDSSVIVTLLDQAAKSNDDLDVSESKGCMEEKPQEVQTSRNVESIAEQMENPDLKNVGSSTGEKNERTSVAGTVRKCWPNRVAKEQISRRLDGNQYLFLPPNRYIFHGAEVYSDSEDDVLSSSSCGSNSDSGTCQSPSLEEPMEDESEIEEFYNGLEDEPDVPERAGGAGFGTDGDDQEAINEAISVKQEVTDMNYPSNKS

SMILES	inhibition [1] [%]	inhibition [2] [%]	inhibition [3] [%]
CC(=S)NCCCC[C@H](NC(=O)CCCCCCc1ccccc1)C(=O)NCc1ccccc1	87	74	99
CC(=S)NCCCC[C@H](NC(=O)OCc1ccccc1)C(=O)NCCc1c[nH]c2ccc(OCc3ccccc3)cc12	68	79	87
CC(=S)NCCCC[C@H](NC(=O)[C@@H]1CCCN1C(=O)OC(C)(C)C)C(=O)NCC(=O)c1ccccc1	76	95	97
CC(=S)NCCCC[C@H](NC(=O)[C@@H]1CCCN1C(=O)OC(C)(C)C)C(=O)NCCc1cccnc1	68	49	66
CC(=S)NCCCC[C@H](NC(=O)OCc1ccccc1)C(=O)N[C@@H](C)C(N)=O	85	86	96
CC(=S)NCCCC[C@H](NC(=O)OC(C)(C)C)C(=O)NCC(=O)c1ccccc1	63	87	91
CC(=S)NCCCC[C@H](NC(=O)OCc1ccccc1)C(=O)NCC(N)=O	77	72	91
CC(=S)NCCCC[C@H](NC(=O)OCc1ccccc1)C(=O)NCCc1c[nH]c2ccccc12	46	61	85
CC(=S)NCCCC[C@H](NC(=O)OC(C)(C)C)C(=O)NCCc1cccnc1	24	28	41
CC(=S)NCCCC[C@H](NC(=O)CCc1cccnc1)C(=O)NCC(=O)c1ccccc1	62	58	95
CC(=S)NCCCC[C@H](NC(=O)C[C@@H]1NC(=O)[C@H](Cc2ccccc2)NC1=O)C(=O)NCC(=O)c1ccccc1	61	73	96
CC(=S)NCCCC[C@H](NC(=O)CCCCCc1ccccc1)C(=O)NCc1ccccc1	84	71	100
CC(=S)NCCCC[C@H](NC(=O)CN(C)C)C(=O)Nc1ccccc1	16	18	62
CC(=S)NCCCC[C@H](NC(=O)CCc1ccccc1F)C(=O)Nc1cccnc1	72	74	94

The next lines start with the values.

inhibition [1] [%]	inhibition [2] [%]	inhibition [3] [%]	SMILES
45	54	77	CC(=S)NCCCC[C@H](NC(=O)OCc1ccccc1)C(=O)NCC(O)c1ccccc1 (some centres not stated)
69	54	90	CC(=S)NCCCC[C@H](NC(=O)[C@@H]1C[C@@H](O)CN1C(=O)OCc1ccccc1)C(=O)Nc1ccccc1
19	13	86	CC(=S)NCCCC[C@H](NC(=O)[C@@H]1CCCN1)C(=O)Nc1ccccc1
71	67	91	CC(=S)NCCCC[C@H](NC(=O)OCc1ccccc1)C(=O)NCc1ccccc1
72	76	98	CC(=S)NCCCC[C@H](NC(=O)CCCc1ccccc1)C(=O)NCC(=O)c1ccccc1
39	21	83	CC(=S)NCCCC[C@H](NC(=O)CCc1ccccc1)C(=O)Nc1cccnc1
41	52	72	CC(=S)NCCCC[C@H](NC(=O)OCc1ccccc1)C(=O)NCCc1ccccc1
59	70	84	CC(=S)NCCCC[C@H](NC(=O)OCc1ccccc1)C(=O)Nc1cccnc1
68	65	96	CC(=S)NCCCC[C@H](NC(=O)CCc1ccccc1)C(=O)NCC(=O)c1ccccc1
62	81	83	CC(=S)NCCCC[C@H](NC(=O)OCc1ccccc1)C(=O)Nc1ccccc1
45	44	80	CC(=S)NCCCC[C@H](NC(=O)[C@@H]1CCCN1C(=O)OC(C)(C)C)C(=O)Nc1ccccc1
74	94	97	CC(=S)NCCCC[C@H](NC(=O)OCc1ccccc1)C(=O)NCC(=O)c1ccccc1
93	87	97	CC(=S)NCCCC[C@H](NC(=O)[C@@H]1C[C@@H](O)CN1C(=O)OCc1ccccc1)C(=O)NCc1ccccc1
82	83	98	CC(=S)NCCCC[C@H](NC(=O)CCCCCc1ccccc1)C(=O)NCC(=O)c1ccccc1
44	39	82	CC(=S)NCCCC[C@H](NC(=O)CCc1cccnc1)C(=O)Nc1ccccc1
